According to ChEMBL document CHEMBL3992538, “Hybrids of thienopyrimidinones and thiouracils as anti-tubercular agents: SAR and docking studies” (Eur J Med Chem, 2017):
≈ marks a conversion by molar mass, not a printed value.

Legend:
[1] = tested on: Mycobacterium tuberculosis; assay: Antitubercular activity against dormant stage of Mycobacterium tuberculosis H37Ra ATCC 25177 infected in human THP1 cells after 12 days by nitrate reductase assay; format: functional; details: H37Ra ATCC 25177, 288 h
In short: (§1)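 Ex vivo test of H37Ra in THP-1 cells by nitrate reductase assay, absorbance read at 540 nm. Active stage incubated 8 days and dormant stage 12 days. H37Ra (ATCC 25177) grown in M. pheli medium to OD 1.0 and subcultured once from -70°C stock.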

[2] = tested on: Mycobacterium tuberculosis; assay: Antitubercular activity against active stage of Mycobacterium tuberculosis H37Ra ATCC 25177 infected in human THP1 cells after 8 days by nitrate reductase assay; format: functional; details: H37Ra ATCC 25177, 192 h; in short: as §1
[3] = tested on: Mycobacterium tuberculosis; assay: Antitubercular activity against dormant stage of Mycobacterium tuberculosis H37Ra ATCC 25177 after 12 days by XTT reduction menadione assay; format: functional; details: H37Ra ATCC 25177, 288 h
In short: (§2)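 M. tuberculosis H37Ra (ATCC 25177), grown to log phase (OD 1.0) in M. pheli medium from -70°C stock, subcultured once before inoculation. Incubation 8 days (active) or 12 days (dormant). XRMA read-out as absorbance at 470 nm.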

[4] = tested on: Mycobacterium tuberculosis; assay: Antitubercular activity against active stage of Mycobacterium tuberculosis H37Ra ATCC 25177 after 8 days by XTT reduction menadione assay; format: functional; details: H37Ra ATCC 25177, 192 h; in short: as §2
[5] = Cytotoxicity against human THP1 cells assessed as growth inhibition by MTT assay; format: cell-based; details: THP-1 cells
In short: (§3)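 MTT assay in duplicate on THP-1 leukaemia, A549 lung adenocarcinoma, PANC-1 pancreatic adenocarcinoma and HeLa cervical carcinoma cells, all obtained from ECCC.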

[6] = Cytotoxicity against human A549 cells assessed as growth inhibition by MTT assay; format: cell-based; in short: as §3
[7] = Cytotoxicity against human PANC1 cells assessed as growth inhibition by MTT assay; format: cell-based; details: PANC-1 cells; in short: as §3
[8] = Cytotoxicity against human HeLa cells assessed as growth inhibition by MTT assay; format: cell-based; in short: as §3
[9] = Selectivity index, ratio of GI50 for human A549 cells to MIC for dormant stage of Mycobacterium tuberculosis H37Ra ATCC 25177 infected in human THP1 cells; format: toxicity, cell-based; details: read-out: Selectivity Index
In short: (§4)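 Selectivity index is the cytotoxic GI50 against the named human cell line divided by the antimycobacterial value. Activity counted as specific when SI >10.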

[10] = Selectivity index, ratio of GI50 for human A549 cells to MIC for dormant stage of Mycobacterium tuberculosis H37Ra ATCC 25177; format: toxicity; details: read-out: Selectivity Index; in short: as §4
[11] = Selectivity index, ratio of GI50 for human PANC1 cells to MIC for dormant stage of Mycobacterium tuberculosis H37Ra ATCC 25177 infected in human THP1 cells; format: toxicity, cell-based; details: PANC-1 cells, read-out: Selectivity Index; in short: as §4
[12] = Selectivity index, ratio of GI50 for human PANC1 cells to MIC for dormant stage of Mycobacterium tuberculosis H37Ra ATCC 25177; format: toxicity; details: PANC-1 cells, read-out: Selectivity Index; in short: as §4
[13] = Selectivity index, ratio of GI50 for human HeLa cells to MIC for dormant stage of Mycobacterium tuberculosis H37Ra ATCC 25177 infected in human THP1 cells; format: toxicity, cell-based; details: read-out: Selectivity Index; in short: as §4
[14] = Selectivity index, ratio of GI50 for human HeLa cells to MIC for dormant stage of Mycobacterium tuberculosis H37Ra ATCC 25177; format: toxicity, cell-based; details: read-out: Selectivity Index; in short: as §4
[15] = Selectivity index, ratio of GI50 for human A549 cells to MIC for active stage of Mycobacterium tuberculosis H37Ra ATCC 25177 infected in human THP1 cells; format: toxicity, cell-based; details: read-out: Selectivity Index; in short: as §4
[16] = Selectivity index, ratio of GI50 for human A549 cells to MIC for active stage of Mycobacterium tuberculosis H37Ra ATCC 25177; format: toxicity; details: read-out: Selectivity Index; in short: as §4
[17] = Selectivity index, ratio of GI50 for human PANC1 cells to MIC for active stage of Mycobacterium tuberculosis H37Ra ATCC 25177 infected in human THP1 cells; format: toxicity, cell-based; details: PANC-1 cells, read-out: Selectivity Index; in short: as §4
[18] = Selectivity index, ratio of GI50 for human PANC1 cells to MIC for active stage of Mycobacterium tuberculosis H37Ra ATCC 25177; format: toxicity; details: PANC-1 cells, read-out: Selectivity Index; in short: as §4
[19] = Selectivity index, ratio of GI50 for human HeLa cells to MIC for active stage of Mycobacterium tuberculosis H37Ra ATCC 25177 infected in human THP1 cells; format: toxicity, cell-based; details: read-out: Selectivity Index; in short: as §4
[20] = Selectivity index, ratio of GI50 for human HeLa cells to MIC for active stage of Mycobacterium tuberculosis H37Ra ATCC 25177; format: toxicity, cell-based; details: read-out: Selectivity Index; in short: as §4

SMILES | MIC [1] [µg/mL] | MIC [2] [µg/mL] | MIC [3] [µg/mL] | MIC [4] [µg/mL] | GI50 [5] [µg/mL] | GI50 [6] [µg/mL] | GI50 [7] [µg/mL] | GI50 [8] [µg/mL] | selectivity ratio [9] | selectivity ratio [10] | selectivity ratio [11] | selectivity ratio [12] | selectivity ratio [13] | selectivity ratio [14] | selectivity ratio [15] | selectivity ratio [16] | selectivity ratio [17] | selectivity ratio [18] | selectivity ratio [19] | selectivity ratio [20]
COc1cc(-c2nc(SCCCn3cnc4sc5c(c4c3=O)CCCC5)n(Cc3c(F)c(F)c(F)c(F)c3F)c(=O)c2C#N)cc(OC)c1OC | 26.5 (≈ 35.5 µM) | > 30 | 28.3 (≈ 37.9 µM) | > 30 | > 100 | > 100 | > 100 | > 100 | > 4 | > 4 | > 4 | > 4 | > 4 | > 4 | > 3 | > 3 | > 3 | > 3 | > 3 | > 3
COc1cc(-c2nc(SCCCn3cnc4sc5c(c4c3=O)CCCC5)n(Cc3ccccc3)c(=O)c2C#N)cc(OC)c1OC | > 30 | > 30 | > 30 | > 30 | > 100 | > 100 | 51.9 (≈ 79.1 µM) | 72.1 (≈ 110 µM) | > 3 | > 3 | 2 | 2 | 2 | 2 | > 3 | > 3 | 2 | 2 | 2 | 2
COc1cc(-c2nc(SCCCn3cnc4sc5c(c4c3=O)CCCC5)n(S(=O)(=O)c3ccc(C)cc3)c(=O)c2C#N)cc(OC)c1OC | > 30 | > 30 | > 30 | > 30 | > 100 | > 100 | > 100 | 64.2 (≈ 89.2 µM) | > 3 | > 3 | > 3 | > 3 | < 2 | 2 | > 3 | > 3 | > 3 | > 3 | 2 | 2
C#CCn1c(SCCCn2cnc3sc4c(c3c2=O)CCCC4)nc(-c2cc(OC)c(OC)c(OC)c2)c(C#N)c1=O | > 30 | > 30 | > 30 | > 30 | > 100 | > 100 | > 100 | 66.3 (≈ 110 µM) | > 3 | > 3 | > 3 | > 3 | – | 2 | > 3 | > 3 | > 3 | > 3 | 2 | 2
CC(=O)O[C@H]1C(=O)[C@@]2(C)[C@H]([C@H](OC(=O)c3ccccc3)[C@]3(O)C[C@H](OC(=O)[C@H](O)[C@@H](NC(=O)c4ccccc4)c4ccccc4)C(C)=C1C3(C)C)[C@]1(OC(C)=O)CO[C@@H]1C[C@@H]2O [PACLITAXEL] | – | – | – | – | – | – | 0.128 (≈ 0.15 µM) | – | – | – | – | – | – | – | – | – | – | – | – | –
CO[C@H]1/C=C/O[C@@]2(C)Oc3c(C)c(O)c4c(O)c(c(/C=N/N5CCN(C)CC5)c(O)c4c3C2=O)NC(=O)/C(C)=C\C=C\[C@H](C)[C@H](O)[C@@H](C)[C@@H](O)[C@@H](C)[C@H](OC(C)=O)[C@@H]1C [RIFAMPIN] | 0.75 (≈ 0.911 µM) | 0.51 (≈ 0.62 µM) | 0.48 (≈ 0.583 µM) | 0.41 (≈ 0.498 µM) | 0.14 (≈ 0.17 µM) | – | – | – | – | 208 | – | 208 | – | 208 | 196 | 244 | 196 | 244 | 196 | 244
